From ChEMBL document CHEMBL1134834, “Quinoxalinylethylpyridylthioureas (QXPTs) as potent non-nucleoside HIV-1 reverse transcriptase (RT) inhibitors. Further SAR studies and identification of a novel orally bioavailable hydrazine-based antiviral agent” (J Med Chem, 2001)

Assays:
[1] = molecular target: Human immunodeficiency virus type 1 reverse transcriptase (Human immunodeficiency virus 1, UniProt Q72547, V106A); test: Inhibition of HIV-1 Mutant HIV-1 RT enzymes containing the single amino acid substitution V106A
[2] = molecular target: T1, Human immunodeficiency virus type 1 reverse transcriptase (Human immunodeficiency virus 1, UniProt Q72547); test: Inhibition of HIV-1 wild-type RT
[3] = Subcutaneous absorption was determined fter subcutaneous administration of a dose of 20 mg/kg in mice; assay type: ADME, organism-based; parameters: dose 20 mg/kg, route subcutaneous; conditions: mouse, in vivo, sc
How it was run: (§1)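 Mice dosed at 20 mg/kg, either subcutaneously or orally; plasma drug level measured by HPLC with an internal standard; n = 3 per point. Cmax and tmax read from the concentration-time curves. Clearance assumes complete subcutaneous absorption. Elimination t1/2, Vd and AUC derived from plasma curves. Relative oral bioavailability computed as oral AUC over subcutaneous AUC.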

[4] = Cytotoxicity against normal human lymphocytes(HL) (O.D.=0.114+/-0.01); assay type: functional; conditions: read-out: TC50 (the source's name)
[5] = Bioavailability was determined after subcutaneous administration of a dose of 20 mg/kg in mice; assay type: ADME, organism-based; conditions: mouse, in vivo, po, in the assay text read “oral” for “subcutaneous”; how it was run: as §1
Mus musculus [6] = test: Volume distribution was determined after subcutaneous administration of a dose of 20 mg/kg in mice; assay type: ADME, organism-based; parameters: dose 20 mg/kg, route subcutaneous; conditions: in vivo, sc; how it was run: as §1
C8166 [7] = test: (§2) Concentration which results in 50% survival of uninfected untreated control C8166 cells (cytotoxicity of the compound); assay type: functional, cell-based; conditions: Homo sapiens
How it was run: (§3)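 Toxicity in uninfected C8166 cells by MTT reduction to formazan, read spectrophotometrically.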

C8166 [8] = test: Synergistic antiviral activity with AZT (DDI), against HIV-IIIB in C8166 cells (combination index in association with DDI); assay type: functional, cell-based; conditions: Homo sapiens
How it was run: (§4)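 C8166 cells infected with HIV-IIIB and treated with compound combined with AZT (or DDI). Combination index calculated by the Chou-Talalay multiple drug effect analysis under both mutually exclusive and mutually nonexclusive assumptions.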

Mus musculus [9] = test: Area under curve was determined after oral administration in mice; assay type: ADME, organism-based; conditions: in vivo; how it was run: as §1
[10] = Half life period was determined after oral administration in mice; assay type: ADME, organism-based; conditions: mouse, in vivo; how it was run: as §1
[11] = molecular target: Human immunodeficiency virus type 1 reverse transcriptase (Human immunodeficiency virus 1, UniProt Q72547, Y181I); test: Inhibition of HIV-1 Mutant HIV-1 RT enzymes containing the single amino acid substitution Y181I
C8166 [12] = test: Synergistic antiviral activity of AZT (DDI) with the compound, against HIV-IIIB in C8166 cells (combination index in association with DDI); assay type: functional, cell-based; conditions: Homo sapiens; how it was run: as §4
[13] = Half life period was determined after subcutaneous administration of a dose of 20 mg/kg in mice; assay type: ADME, organism-based; parameters: dose 20 mg/kg, route subcutaneous; conditions: mouse, in vivo, sc; how it was run: as §1
C8166 [14] = test: Concentration which produces a 50% survival of HIV-1 infected cells relative to uninfected control C8166 cell (in vitro anti-HIV activity); assay type: functional, cell-based; conditions: Homo sapiens
[15] = molecular target: T1, Human immunodeficiency virus type 1 reverse transcriptase; test: Inhibition of HIV-1 Mutant HIV-1 RT enzymes containing the single amino acid substitution […]
[16] = molecular target: Human immunodeficiency virus type 1 reverse transcriptase (Human immunodeficiency virus 1, UniProt Q72547, Y188L); test: Inhibition of HIV-1 Mutant HIV-1 RT enzymes containing the single amino acid substitution Y188L
Mus musculus [17] = test: Area under curve was determined after subcutaneous administration of a dose of 20 mg/kg in mice; assay type: ADME, organism-based; parameters: dose 20 mg/kg, route subcutaneous; conditions: in vivo, sc; how it was run: as §1
NIH3T3 [18] = test: Cytotoxicity against 3T3 fibroblasts (3T3F) murine cell line (O.D.=0.131+/-0.014); assay type: functional; conditions: Mus musculus, read-out: TC50 (the source's name)
[19] = system: Human immunodeficiency virus 1; test: Inhibition of HIV-1-p24 antigen production in monocyte-macrophages (cytotoxicity of the compound); assay type: organism-based
How it was run: (§5)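 Macrophages from adherent PBMC (10^6/mL, RPMI-1640 with 20% heat-inactivated FCS), 10^5 per well, >95% pure, infected with monocytotropic HTLV-III Ba-L. Antiviral activity read 14 days after infection. […] SI = IC50/EC50. AZT control run in parallel.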

C8166 [20] = test: Antiviral activity alone against HIV-IIIB in C8166 cells; assay type: functional, cell-based; conditions: Homo sapiens
How it was run: (§6)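 C8166 CD4+ T-cell line (HTLV-I genome, only tat expressed) acutely infected with lymphocytotropic HIV-1 IIIB. […] Read-out is HIV-p24 antigen in supernatants. AZT positive control was run at the same time. SI = IC50/EC50.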

NSO = test: Cytotoxicity against NSO murine cell line (O.D.=0.125+/-0.015); assay type: functional; conditions: Mus musculus, read-out: TC50 (the source's name)
Daudi [21] = test: Cytotoxicity against Daudi Human(DH) cell line (O.D.=0.129+/-0.018); assay type: functional; conditions: read-out: TC50 (the source's name)
[22] = system: Human immunodeficiency virus 1; test: Inhibition of HIV-1-p24 antigen production in monocyte-macrophages (in vitro anti-HIV-1 activity); assay type: functional, organism-based; how it was run: as §5
[23] = molecular target: Human immunodeficiency virus type 1 reverse transcriptase (Human immunodeficiency virus 1, UniProt Q72547, K103N); test: Inhibition of HIV-1 Mutant HIV-1 RT enzymes containing the single amino acid substitution K103N
C8166 [24] = test: Synergistic antiviral activity with AZT (DDI), against HIV-IIIB in C8166 cells; assay type: functional, cell-based; conditions: Homo sapiens; how it was run: as §4
Daudi [25] = test: Cytotoxicity on Daudi Human(DH) cell line (O.D.=0.129+/-0.018); assay type: functional; conditions: read-out: TC50 (the source's name)
[26] = Selectivity index between IC50 of HIV-1-p24 and EC50 of HIV-1-p24 (IC50/EC50); assay type: functional; how it was run: as §5
CEM-SS [27] = test: Concentration which produces a 50% survival of HIV-1 infected cells relative to uninfected control CEM-SS cells (in vitro anti-HIV activity); assay type: functional, cell-based; conditions: Homo sapiens
How it was run: (§7)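 CEM-SS T4 lymphocytes infected with wild-type HIV-1. Protection from virus-induced cell death is scored against an AZT-treated positive control run under identical conditions. […] SI = IC50/EC50.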

[28] = Cytotoxicity on normal human lymphocytes(HL) (O.D.=0.114+/-0.01); assay type: functional; conditions: read-out: TC50 (the source's name)
[29] = Selectivity index was determined in C8166 cells; assay type: functional; how it was run: as §6
CEM-SS [30] = test: (§8) Concentration which results in 50% survival of uninfected untreated control CEM-SS cells (cytotoxicity of the compound); assay type: functional, cell-based; conditions: Homo sapiens, read-out: IC50 (the source's name)
NIH3T3 [31] = test: Cytotoxicity on 3T3 fibroblasts (3T3F) murine cell line (O.D.=0.131+/-0.014); assay type: functional; conditions: Mus musculus, read-out: TC50 (the source's name)
[32] = Selectivity index was determined in CEM-SS cells; assay type: functional; how it was run: as §7
Mus musculus [33] = species: Mus musculus; test: Cytotoxicity on NSO murine cell line (O.D.=0.125+/-0.015); assay type: functional; conditions: read-out: TC50 (the source's name)
C8166 [34] = test: Synergistic antiviral activity of AZT (DDI) with the compound, against HIV-IIIB in C8166 cells; assay type: functional, cell-based; conditions: Homo sapiens; how it was run: as §4
[35] = system: Human immunodeficiency virus 1; test: Concentration which produces a 50% survival of HIV-1 infected cells relative to uninfected control C8166 cells; assay type: functional, organism-based; conditions: Human immunodeficiency virus 1, C8166
C8166 [36] = test: as §2; assay type: cell-based; conditions: Homo sapiens; how it was run: as §3
CEM-SS [37] = test: as §8; assay type: cell-based; conditions: Homo sapiens

| Structure (SMILES) | Ki [1] | Ki [2] | IC50 (C8166 [7]) | Ki [11] | Ki [15] | Ki [16] | IC50 [19] | EC50 (C8166 [20]) | EC50 [22] | Ki [23] | SI [29] | SI [32] | EC50 [35] | also measured |
| --- | --- | --- | --- | --- | --- | --- | --- | --- | --- | --- | --- | --- | --- | --- |
| O=C(NNc1nc2ccccc2n2cccc12)c1cnccn1 | 0.8 µM | 0.19 µM | 18 µM | 2.5 µM | 0.3 µM | 1.8 µM | 25 µM | 0.45 µM | 0.2 µM | – | – | – | – | Tmax [3]: 2 h; CC50 [4]: 870 µM; bioavailability [5]: 45%; Vd (Mus musculus [6]): 3 L/kg; EC50 (C8166 [8]): 0.14 µM; AUC (Mus musculus [9]): 21.7 nM hr-1 ml-1; half-life [10]: 1.4 h; EC50 (C8166 [12]): 0.098 µM; half-life [13]: 1.5 h; EC50 (C8166 [14]): 0.4 µM; AUC (Mus musculus [17]): 48.7 nM hr-1 ml-1; CC50 (NIH3T3 [18]): 880 µM; CC50 (NSO): 870 µM; CC50 (Daudi [21]): 860 µM |
| O=c1n(CCNC(=S)Nc2ccc(Br)cn2)c2ccccc2c2ccnn12 | 0.33 µM | 0.015 µM | – | 0.52 µM | 0.1 µM | 0.4 µM | – | – | – | 0.021 µM | – | – | – | – |
| O=c1c2cccn2c2cccc(F)c2n1CC/N=C(\S)Nc1ccc(Br)cn1 | 0.015 µM | 0.009 µM | 200 µM | 0.2 µM | 0.17 µM | 0.2 µM | 17 µM | 0.025 µM | 0.002 µM | 0.16 µM | 7990 | >43 | 0.025 µM | EC50 (C8166 [24]): 0.002 µM; CC50 (Daudi [25]): 1000 µM; SI [26]: 8800; EC50 (CEM-SS [27]): 0.00047 µM; CC50 [28]: 960 µM; CC50 (CEM-SS [30]): > 0.02 µM; CC50 (NIH3T3 [31]): 1000 µM; CC50 (Mus musculus [33]): 1000 µM; EC50 (C8166 [34]): 0.003 µM |
| Cc1cn([C@H]2C[C@H](N=[N+]=[N-])[C@@H](CO)O2)c(=O)[nH]c1=O [ZIDOVUDINE] | – | – | – | – | – | – | – | – | – | – | >250 | 526 | 0.4 µM | IC50 (C8166 [36]): > 100 µM; IC50 (CEM-SS [37]): > 1 µM |
